system: SK-N-SH; experiment: Inhibition of human SK-N-SH cell proliferation at 100 uM after 48 hrs by MTT assay; assay type: functional
In short: (§1)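 Human SK-N-SH neuroblastoma cells were grown in RPMI 1640 with 10% FBS, 2 mM glutamine, penicillin/streptomycin, 1 mM pyruvate and 1% non-essential amino acids at 37 °C under 5% CO2. Cells were plated at 10 000/well and dosed next day at 1–100 μM, with solvent (ethanol, DMSO) controls. After 48 h, 0.5 mg/mL MTT was added for 3 h at 37 °C. Formazan was dissolved in DMSO and read at 570 and 630 nm.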

Row | SMILES | inhibition at 100 µM [%]
1 | c1ccc(CCN2CCN(c3ccccn3)CC2)cc1 | 38
2 | COc1cccc2c1CCCC2CCCN1CC[N+](C)(C2CCCCC2)CC1 (stereo unspecified) | 22
3 | COc1cccc2c1CCCC2CCC[N+]1(C)CCN(C2CCCCC2)CC1 (stereo unspecified) | 26
4 | COc1cccc2c1CCCC2CCC[N+]1(C)CC[N+](C)(C2CCCCC2)CC1 (stereo unspecified) | 30
5 | C1CCC(N2CCN(C3CCCCC3)CC2)CC1 | 4

biological target: not listed separately; experiment: Displacement of [3H]DTG form sigma receptor in guinea pig brain; design: species or system Cavia porcellus

Row | SMILES | Ki [nM]
6 | COc1cccc2c1CCCC2CCCN1CCNCC1 (stereo unspecified) | > 877

system: not listed separately; experiment: Binding affinity to sigma 2 receptor in human SK-N-SH cells; assay type: cell-based

Row | SMILES | Ki [nM]
7 | CC(C)=CCN1CC[C@]2(C)c3cc(O)ccc3C[C@H]1[C@H]2C [(+)-PENTAZOCINE] | 1860

biological target: Sigma non-opioid intracellular receptor 1 (Cavia porcellus, UniProt Q60492); experiment: Displacement of [3H](+)-pentazocine ((+)-[2S-(2R,6R,11R)]-1,2,3,4,5,6-hexahydro-6,11-dimethyl- 3-(3-methyl-2-butenyl)-2,6-methano-3-benzazocine- 8-ol) from sigma 1 receptor in Dunkin guinea pig brain membrane by radioreceptor binding assay; assay type: cell membranes
Sequence (Q60492 whole entry): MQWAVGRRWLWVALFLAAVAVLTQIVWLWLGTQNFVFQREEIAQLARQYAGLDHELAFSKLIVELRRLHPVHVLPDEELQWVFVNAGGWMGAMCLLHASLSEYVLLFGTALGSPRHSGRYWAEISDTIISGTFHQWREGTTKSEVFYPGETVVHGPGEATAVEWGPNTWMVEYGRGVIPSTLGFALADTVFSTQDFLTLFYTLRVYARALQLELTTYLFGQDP
In short: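 IC50 came from six to nine concentrations, in two or three experiments with duplicate samples. Compounds were tested as hydrochloride salts, or as methylammonium iodides where applicable.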

Row | SMILES | Ki [nM]
8 | CC(=O)N1CCN(C)CC1 | > 5000
9 | COc1cccc2c1CCCC2CCCN1CCC(O)(C2CCCCC2)CC1 (stereo unspecified) | 5.56
10 | O=C(C1CCCCC1)N1CCN(C2CCCCC2)CC1 | 3.59
11 | COc1cccc2c1CCCC2CCCN1CC[N+](C)(C2CCCCC2)CC1 (stereo unspecified) | 338
12 | COc1cccc2c1CCCC2CCCCCN1CCC(C2CCCCC2)CC1 (stereo unspecified) | 236
13 | COc1cccc2c1CCCC2CCCNCC(=O)NC1CCCCC1 (stereo unspecified) | 3910
14 | COc1cccc2c1CCCC2CCC[N+]1(C)CCN(C2CCCCC2)CC1 (stereo unspecified) | 63.7
15 | COc1cccc2c1CCCC2NCCN1CCC(C2CCCCC2)CC1 (stereo unspecified) | 0.67
16 | COc1cccc2c1CCCC2CCCN1CCCCC1 (stereo unspecified) | 3.38
17 | CCN1CCN(C2CCCCC2)CC1 | 62.4
18 | COc1cccc2c1CCCC2CCC[N+]1(C)CC[N+](C)(C2CCCCC2)CC1 (stereo unspecified) | > 5000
19 | C1CCC(CCCN2CCN(C3CCCCC3)CC2)CC1 | 0.25
20 | C1CCC(N2CCNCC2)CC1 | > 5000
21 | COc1cccc2c1CCCC2CCCN1CCNCC1 (stereo unspecified) | 218
22 | COc1cccc2c1CCCC2OCCN1CCC(C2CCCCC2)CC1 (stereo unspecified) | 91
23 | COc1cccc2c1CCCC2CCCN1CCN(CCCC2CCCc3c(OC)cccc32)CC1 (stereo unspecified) | > 5000
24 | COc1cccc2c1CCCC2CCC(=O)N1CCN(C2CCCCC2)CC1 (stereo unspecified) | 0.11
25 | C1CCC(N2CCN(C3CCCCC3)CC2)CC1 | 2.05
26 | CC(=O)N1CCN(C2CCCCC2)CC1 | > 5000
27 | COc1cccc2c1CCCC2CCCC1CCN(C2CCCCC2)CC1 (stereo unspecified) | 1.1
28 | COc1cccc2c1CCCC2CCCN1CCC(C2CCCCC2)CC1 (stereo unspecified) | 143
29 | COc1cccc2c1CCCC2CCCN1CCN(C(=O)C2CCCCC2)CC1 (stereo unspecified) | > 5000
30 | COc1cccc2c1CCCC2CCCN1CCOCC1 (stereo unspecified) | 9.1

system: not listed separately; experiment: Selectivity ratio of Ki for sigma 2 receptor in Wistar Hannover rat liver membrane to Ki for sigma 1 receptor in Dunkin guinea pig brain; assay type: cell membranes
In short: (§2)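 Ratios were calculated from Ki values. Sigma-1 Ki was measured with (+)-[3H]-pentazocine on guinea-pig brain membranes without cerebellum. […] Each IC50 came from six to nine concentrations, in two or three experiments with duplicates.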

Row | SMILES | Ratio Ki
31 | COc1cccc2c1CCCC2CCCN1CCC(O)(C2CCCCC2)CC1 (stereo unspecified) | 1.6
32 | O=C(C1CCCCC1)N1CCN(C2CCCCC2)CC1 | 56
33 | COc1cccc2c1CCCC2NCCN1CCC(C2CCCCC2)CC1 (stereo unspecified) | 111
34 | COc1cccc2c1CCCC2CCCN1CCCCC1 (stereo unspecified) | 12
35 | CCN1CCN(C2CCCCC2)CC1 | 5.6
36 | C1CCC(CCCN2CCN(C3CCCCC3)CC2)CC1 | 19
37 | COc1cccc2c1CCCC2CCCN1CCNCC1 (stereo unspecified) | 2.7
38 | COc1cccc2c1CCCC2OCCN1CCC(C2CCCCC2)CC1 (stereo unspecified) | 1.8
39 | COc1cccc2c1CCCC2CCC(=O)N1CCN(C2CCCCC2)CC1 (stereo unspecified) | 1630
40 | C1CCC(N2CCN(C3CCCCC3)CC2)CC1 | 5.6
41 | COc1cccc2c1CCCC2CCCC1CCN(C2CCCCC2)CC1 (stereo unspecified) | 24
42 | COc1cccc2c1CCCC2CCCN1CCOCC1 (stereo unspecified) | 49

biological target: not listed separately; experiment: Displacement of [3H]DTG form sigma 2 receptor in rat liver membrane; assay type: cell membranes
In short: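 IC50 taken from six to nine drug concentrations, two or three experiments with duplicate samples, and converted to Ki. Tested as hydrochloride salts, or as methylammonium iodide salts for the quaternized analogs.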

Row | SMILES | Ki [nM]
43 | COc1cccc2c1CCCC2CCCN1CCN(C2CCCCC2)CC1 (stereo unspecified) | 0.68

biological target: not listed separately; experiment: Displacement of [3H]DTG form sigma 2 receptor in Wistar Hannover rat liver membrane by radioreceptor binding assay; assay type: cell membranes
In short: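 Specific binding was defined with DTG (85-96%). IC50 came from six to nine drug concentrations, in two or three experiments with duplicate samples.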

Row | SMILES | Ki [nM]
44 | CC(=O)N1CCN(C)CC1 | > 10000
45 | COc1cccc2c1CCCC2CCCN1CCC(O)(C2CCCCC2)CC1 (stereo unspecified) | 9.27
46 | O=C(C1CCCCC1)N1CCN(C2CCCCC2)CC1 | 201
47 | COc1cccc2c1CCCC2CCCN1CC[N+](C)(C2CCCCC2)CC1 (stereo unspecified) | 13
48 | Cc1ccccc1NC(=N)Nc1ccccc1C [DITOLYLGUANIDINE] | 32
49 | COc1cccc2c1CCCC2CCCCCN1CCC(C2CCCCC2)CC1 (stereo unspecified) | 72.3
50 | COc1cccc2c1CCCC2CCCNCC(=O)NC1CCCCC1 (stereo unspecified) | 798
51 | COc1cccc2c1CCCC2CCC[N+]1(C)CCN(C2CCCCC2)CC1 (stereo unspecified) | 6.78
52 | COc1cccc2c1CCCC2NCCN1CCC(C2CCCCC2)CC1 (stereo unspecified) | 74.7
53 | COc1cccc2c1CCCC2CCCN1CCCCC1 (stereo unspecified) | 41.2
54 | CCN1CCN(C2CCCCC2)CC1 | 349
55 | COc1cccc2c1CCCC2CCC[N+]1(C)CC[N+](C)(C2CCCCC2)CC1 (stereo unspecified) | 1710
56 | C1CCC(N2CCNCC2)CC1 | > 5000
57 | COc1cccc2c1CCCC2CCCN1CCNCC1 (stereo unspecified) | 590
58 | COc1cccc2c1CCCC2OCCN1CCC(C2CCCCC2)CC1 (stereo unspecified) | 161
59 | COc1cccc2c1CCCC2CCCN1CCN(CCCC2CCCc3c(OC)cccc32)CC1 (stereo unspecified) | 120
60 | COc1cccc2c1CCCC2CCC(=O)N1CCN(C2CCCCC2)CC1 (stereo unspecified) | 179
61 | C1CCC(N2CCN(C3CCCCC3)CC2)CC1 | 11.5
62 | CC(=O)N1CCN(C2CCCCC2)CC1 | > 5000
63 | COc1cccc2c1CCCC2CCCC1CCN(C2CCCCC2)CC1 (stereo unspecified) | 26.6
64 | COc1cccc2c1CCCC2CCCN1CCC(C2CCCCC2)CC1 (stereo unspecified) | 18.8
65 | COc1cccc2c1CCCC2CCCN1CCN(C(=O)C2CCCCC2)CC1 (stereo unspecified) | 304
66 | COc1cccc2c1CCCC2CCCN1CCOCC1 (stereo unspecified) | 442

biological target: Sigma non-opioid intracellular receptor 1 (Rattus norvegicus, UniProt Q9R0C9); experiment: Displacement of [3H](+/-)-pentazocine from sigma 1 receptor in rat whole brain
Sequence (Q9R0C9 whole entry): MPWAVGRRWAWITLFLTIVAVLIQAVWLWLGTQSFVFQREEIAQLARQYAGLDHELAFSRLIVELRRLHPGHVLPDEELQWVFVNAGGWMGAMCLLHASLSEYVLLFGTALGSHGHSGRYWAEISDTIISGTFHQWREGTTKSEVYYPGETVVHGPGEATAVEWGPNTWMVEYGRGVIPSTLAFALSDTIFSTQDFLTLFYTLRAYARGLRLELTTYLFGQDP

Row | SMILES | Ki [nM]
67 | COc1cccc2c1CCCC2CCCN1CCCCC1 (stereo unspecified) | 18.2

system: SK-N-SH; experiment: Antiproliferative activity against human SK-N-SH cells after 48 hrs by MTT assay; assay type: functional, cell-based; in short: as §1

Row | SMILES | EC50 [nM]
68 | COc1cccc2c1CCCC2CCCN1CCC(O)(C2CCCCC2)CC1 (stereo unspecified) | 15900
69 | COc1cccc2c1CCCC2CCCN1CCN(C2CCCCC2)CC1 (stereo unspecified) | 9970
70 | C1CCC(CCCN2CCN(C3CCCCC3)CC2)CC1 | 52100
71 | COc1cccc2c1CCCC2CCCC1CCN(C2CCCCC2)CC1 (stereo unspecified) | 1400
72 | COc1cccc2c1CCCC2CCCN1CCC(C2CCCCC2)CC1 (stereo unspecified) | 3640

system: not listed separately; experiment: Selectivity ratio of Ki for sigma 1 receptor in Dunkin guinea pig brain membrane to Ki for sigma 2 receptor in Wistar Hannover rat liver membrane; assay type: cell membranes; in short: as §2

Row | SMILES | Ratio Ki
73 | COc1cccc2c1CCCC2CCCN1CC[N+](C)(C2CCCCC2)CC1 (stereo unspecified) | 26
74 | COc1cccc2c1CCCC2CCCCCN1CCC(C2CCCCC2)CC1 (stereo unspecified) | 3.3
75 | COc1cccc2c1CCCC2CCCNCC(=O)NC1CCCCC1 (stereo unspecified) | 5
76 | COc1cccc2c1CCCC2CCC[N+]1(C)CCN(C2CCCCC2)CC1 (stereo unspecified) | 9.4
77 | COc1cccc2c1CCCC2CCC[N+]1(C)CC[N+](C)(C2CCCCC2)CC1 (stereo unspecified) | > 3
78 | COc1cccc2c1CCCC2CCCN1CCN(CCCC2CCCc3c(OC)cccc32)CC1 (stereo unspecified) | > 42
79 | COc1cccc2c1CCCC2CCCN1CCC(C2CCCCC2)CC1 (stereo unspecified) | 7.6
80 | COc1cccc2c1CCCC2CCCN1CCN(C(=O)C2CCCCC2)CC1 (stereo unspecified) | > 16

biological target: T1, 3-beta-hydroxysteroid-Delta(8),Delta(7)-isomerase (Cavia porcellus, UniProt Q60490); experiment: Displacement of [3H](+/-)-emopamil from EBP in Dunkin guinea pig liver membrane by radioreceptor binding assay; assay type: cell membranes
T1 sequence (Q60490 whole entry): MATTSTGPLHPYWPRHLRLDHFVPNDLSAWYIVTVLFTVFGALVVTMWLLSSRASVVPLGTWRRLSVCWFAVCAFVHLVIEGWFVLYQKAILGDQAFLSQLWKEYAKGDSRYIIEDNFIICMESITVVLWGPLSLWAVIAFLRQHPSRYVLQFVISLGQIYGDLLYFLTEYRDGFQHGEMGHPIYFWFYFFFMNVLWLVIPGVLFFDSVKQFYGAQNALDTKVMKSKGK

Row | SMILES | Ki [nM]
81 | CC(=O)N1CCN(C)CC1 | > 1000
82 | COc1cccc2c1CCCC2CCCN1CCC(O)(C2CCCCC2)CC1 (stereo unspecified) | 10.4
83 | O=C(C1CCCCC1)N1CCN(C2CCCCC2)CC1 | 230
84 | COc1cccc2c1CCCC2CCCN1CC[N+](C)(C2CCCCC2)CC1 (stereo unspecified) | 23
85 | COc1cccc2c1CCCC2CCCCCN1CCC(C2CCCCC2)CC1 (stereo unspecified) | 49
86 | COc1cccc2c1CCCC2CCCNCC(=O)NC1CCCCC1 (stereo unspecified) | 1230
87 | COc1cccc2c1CCCC2CCC[N+]1(C)CCN(C2CCCCC2)CC1 (stereo unspecified) | 32
88 | COc1cccc2c1CCCC2CCCN1CCCCC1 (stereo unspecified) | 11.1
89 | CCN1CCN(C2CCCCC2)CC1 | 64.4
90 | COc1cccc2c1CCCC2CCC[N+]1(C)CC[N+](C)(C2CCCCC2)CC1 (stereo unspecified) | 150
91 | C1CCC(CCCN2CCN(C3CCCCC3)CC2)CC1 | 4.7
92 | C1CCC(N2CCNCC2)CC1 | > 1000
93 | COc1cccc2c1CCCC2CCCN1CCNCC1 (stereo unspecified) | 35.4
94 | CC(C(O)c1ccc(O)cc1)N1CCC(Cc2ccccc2)CC1 (racemic) [IFENPRODIL] | 10.2
95 | COc1cccc2c1CCCC2CCCN1CCN(CCCC2CCCc3c(OC)cccc32)CC1 (stereo unspecified) | 470
96 | COc1cccc2c1CCCC2CCC(=O)N1CCN(C2CCCCC2)CC1 (stereo unspecified) | 7.4
97 | C1CCC(N2CCN(C3CCCCC3)CC2)CC1 | 17
98 | CC(=O)N1CCN(C2CCCCC2)CC1 | > 1000
99 | COc1cccc2c1CCCC2CCCC1CCN(C2CCCCC2)CC1 (stereo unspecified) | 1.46
100 | COc1cccc2c1CCCC2CCCN1CCC(C2CCCCC2)CC1 (stereo unspecified) | 7.4
101 | COc1cccc2c1CCCC2CCCN1CCN(C(=O)C2CCCCC2)CC1 (stereo unspecified) | 550
